Laboratory results published in ChEMBL document CHEMBL3784971, “Synthesis, characterization, antimicrobial and biofilm inhibitory studies of new esterquats” (Bioorg Med Chem Lett, 2016).
≈ marks a conversion by molar mass, not a printed value.

Columns and labels:
[1] = test system: Staphylococcus aureus; assay: Antimicrobial activity against Staphylococcus aureus MTCC 96 assessed as growth inhibition after 24 hrs by agar well diffusion method; format: functional; conditions: MTCC 96, 24 h
[2] = test system: Bacillus subtilis; assay: Antimicrobial activity against Bacillus subtilis MTCC 121 assessed as growth inhibition after 24 hrs by agar well diffusion method; format: functional; conditions: MTCC 121, 24 h
[3] = test system: Staphylococcus aureus; assay: Antimicrobial activity against Staphylococcus aureus MLS16 MTCC 2940 assessed as growth inhibition after 24 hrs by agar well diffusion method; format: functional; conditions: MLS16 MTCC 2940, 24 h
[4] = test system: Micrococcus luteus; assay: Antimicrobial activity against Micrococcus luteus MTCC 2470 assessed as growth inhibition after 24 hrs by agar well diffusion method; format: functional; conditions: MTCC 2470, 24 h
[5] = test system: Raoultella planticola; assay: Antimicrobial activity against Klebsiella planticola MTCC 530 assessed as growth inhibition after 24 hrs by agar well diffusion method; format: functional; conditions: MTCC 530, 24 h
[6] = test system: Escherichia coli; assay: Antimicrobial activity against Escherichia coli MTCC 739 assessed as growth inhibition after 24 hrs by agar well diffusion method; format: functional; conditions: MTCC 739, 24 h
[7] = test system: Pseudomonas aeruginosa; assay: Antimicrobial activity against Pseudomonas aeruginosa MTCC 2453 assessed as growth inhibition after 24 hrs by agar well diffusion method; format: functional; conditions: MTCC 2453, 24 h
[8] = test system: Candida albicans; assay: Antimicrobial activity against Candida albicans MTCC 3017 assessed as growth inhibition after 24 hrs by agar well diffusion method; format: functional; conditions: MTCC 3017, 24 h
[9] = test system: Candida albicans; assay: Antimicrobial activity against Candida albicans MTCC 183 assessed as growth inhibition after 24 hrs by agar well diffusion method; format: functional; conditions: MTCC 183, 24 h
[10] = test system: Candida albicans; assay: Antimicrobial activity against Candida albicans MTCC 227 assessed as growth inhibition after 24 hrs by agar well diffusion method; format: functional; conditions: MTCC 227, 24 h
[11] = test system: Candida albicans; assay: Antimicrobial activity against Candida albicans MTCC 854 assessed as growth inhibition after 24 hrs by agar well diffusion method; format: functional; conditions: MTCC 854, 24 h
[12] = test system: Candida albicans; assay: Antimicrobial activity against Candida albicans MTCC 1637 assessed as growth inhibition after 24 hrs by agar well diffusion method; format: functional; conditions: MTCC 1637, 24 h
[13] = test system: Candida albicans; assay: Antimicrobial activity against Candida albicans MTCC 3018 assessed as growth inhibition after 24 hrs by agar well diffusion method; format: functional; conditions: MTCC 3018, 24 h
[14] = test system: Candida albicans; assay: Antimicrobial activity against Candida albicans MTCC 3958 assessed as growth inhibition after 24 hrs by agar well diffusion method; format: functional; conditions: MTCC 3958, 24 h
[15] = test system: Candida albicans; assay: Antimicrobial activity against Candida albicans MTCC 4748 assessed as growth inhibition after 24 hrs by agar well diffusion method; format: functional; conditions: MTCC 4748, 24 h
[16] = test system: Candida albicans; assay: Antimicrobial activity against Candida albicans MTCC 7315 assessed as growth inhibition after 24 hrs by agar well diffusion method; format: functional; conditions: MTCC 7315, 24 h
[17] = test system: Candida parapsilosis; assay: Antimicrobial activity against Candida parapsilosis MTCC 1744 assessed as growth inhibition after 24 hrs by agar well diffusion method; format: functional; conditions: Lodderomyces parapsilosis, MTCC 1744, 24 h
[18] = test system: [Candida] aaseri; assay: Antimicrobial activity against Candida aaseri MTCC 1962 assessed as growth inhibition after 24 hrs by agar well diffusion method; format: functional; conditions: Yamadazyma aaseri, MTCC 1962, 24 h
[19] = test system: Nakaseomyces glabratus; assay: Antimicrobial activity against Candida glabrata MTCC 3019 assessed as growth inhibition after 24 hrs by agar well diffusion method; format: functional; conditions: MTCC 3019, 24 h
[20] = test system: Pichia kudriavzevii; assay: Antimicrobial activity against Candida krusei MTCC 3020 assessed as growth inhibition after 24 hrs by agar well diffusion method; format: functional; conditions: MTCC 3020, 24 h
[21] = test system: Pichia sporocuriosa; assay: Antimicrobial activity against Issatchenkia hanoiensis MTCC 4755 assessed as growth inhibition after 24 hrs by agar well diffusion method; format: functional; conditions: MTCC 4755, 24 h
[22] = test system: Staphylococcus aureus; assay: Bactericidal activity against Staphylococcus aureus MTCC 96 after 24 hrs by serial dilution method; format: functional; conditions: MTCC 96, 24 h
[23] = test system: Bacillus subtilis; assay: Bactericidal activity against Bacillus subtilis MTCC 121 after 24 hrs by serial dilution method; format: functional; conditions: MTCC 121, 24 h
[24] = test system: Staphylococcus aureus; assay: Bactericidal activity against Staphylococcus aureus MLS16 MTCC 2940 after 24 hrs by serial dilution method; format: functional; conditions: MLS16 MTCC 2940, 24 h
[25] = test system: Micrococcus luteus; assay: Bactericidal activity against Micrococcus luteus MTCC 2470 after 24 hrs by serial dilution method; format: functional; conditions: MTCC 2470, 24 h
[26] = test system: Raoultella planticola; assay: Bactericidal activity against Klebsiella planticola MTCC 530 after 24 hrs by serial dilution method; format: functional; conditions: MTCC 530, 24 h
[27] = test system: Escherichia coli; assay: Bactericidal activity against Escherichia coli MTCC 739 after 24 hrs by serial dilution method; format: functional; conditions: MTCC 739, 24 h
[28] = test system: Candida albicans; assay: Fungicidal activity against Candida albicans MTCC 3017 after 24 hrs by serial dilution method; format: functional; conditions: MTCC 3017, 24 h
[29] = test system: Candida albicans; assay: Fungicidal activity against Candida albicans MTCC 183 after 24 hrs by serial dilution method; format: functional; conditions: MTCC 183, 24 h
[30] = test system: Candida albicans; assay: Fungicidal activity against Candida albicans MTCC 227 after 24 hrs by serial dilution method; format: functional; conditions: MTCC 227, 24 h
[31] = test system: Candida albicans; assay: Fungicidal activity against Candida albicans MTCC 854 after 24 hrs by serial dilution method; format: functional; conditions: MTCC 854, 24 h
[32] = test system: Candida albicans; assay: Fungicidal activity against Candida albicans MTCC 1637 after 24 hrs by serial dilution method; format: functional; conditions: MTCC 1637, 24 h
[33] = test system: Candida albicans; assay: Fungicidal activity against Candida albicans MTCC 3018 after 24 hrs by serial dilution method; format: functional; conditions: MTCC 3018, 24 h
[34] = test system: Candida albicans; assay: Fungicidal activity against Candida albicans MTCC 3958 after 24 hrs by serial dilution method; format: functional; conditions: MTCC 3958, 24 h
[35] = test system: Candida albicans; assay: Fungicidal activity against Candida albicans MTCC 4748 after 24 hrs by serial dilution method; format: functional; conditions: MTCC 4748, 24 h
[36] = test system: Candida albicans; assay: Fungicidal activity against Candida albicans MTCC 7315 after 24 hrs by serial dilution method; format: functional; conditions: MTCC 7315, 24 h
[37] = test system: Candida parapsilosis; assay: Fungicidal activity against Candida parapsilosis MTCC 1744 after 24 hrs by serial dilution method; format: functional; conditions: Lodderomyces parapsilosis, MTCC 1744, 24 h
[38] = test system: [Candida] aaseri; assay: Fungicidal activity against Candida aaseri MTCC 1962 after 24 hrs by serial dilution method; format: functional; conditions: Yamadazyma aaseri, MTCC 1962, 24 h
[39] = test system: Nakaseomyces glabratus; assay: Fungicidal activity against Candida glabrata MTCC 3019 after 24 hrs by serial dilution method; format: functional; conditions: MTCC 3019, 24 h
[40] = test system: Pichia kudriavzevii; assay: Fungicidal activity against Candida krusei MTCC 3020 after 24 hrs by serial dilution method; format: functional; conditions: MTCC 3020, 24 h
[41] = test system: Pichia sporocuriosa; assay: Fungicidal activity against Issatchenkia hanoiensis MTCC 4755 after 24 hrs by serial dilution method; format: functional; conditions: MTCC 4755, 24 h
[42] = test system: Staphylococcus aureus; assay: Antibiofilm activity against Staphylococcus aureus MTCC 96 after 24 hrs by crystal violet staining based assay; format: functional, organism-based; conditions: MTCC 96, 24 h
In short: (§1)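 Biofilm inhibition tested for amine esters and esterquats. IC50 values (µg/mL) are the mean of three determinations, with ciprofloxacin as reference.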

[43] = test system: Bacillus subtilis; assay: Antibiofilm activity against Bacillus subtilis MTCC 121 after 24 hrs by crystal violet staining based assay; format: functional, organism-based; conditions: MTCC 121, 24 h; in short: as §1
[44] = test system: Staphylococcus aureus; assay: Antibiofilm activity against Staphylococcus aureus MLS16 MTCC 2940 after 24 hrs by crystal violet staining based assay; format: functional, organism-based; conditions: MLS16 MTCC 2940, 24 h; in short: as §1
[45] = test system: Micrococcus luteus; assay: Antibiofilm activity against Micrococcus luteus MTCC 2470 after 24 hrs by crystal violet staining based assay; format: functional, organism-based; conditions: MTCC 2470, 24 h; in short: as §1

MIC [1]: 3.9 µg/mL (≈ 13 µM)
MIC [2]: 7.8 µg/mL (≈ 26 µM)
MIC [3]: 3.9 µg/mL (≈ 13 µM)
MIC [4]: 15.6 µg/mL (≈ 52.1 µM)
MIC [6]: > 125 µg/mL
MIC [7]: > 125 µg/mL
MIC [8]: 15.6 µg/mL (≈ 52.1 µM)
MIC [9]: 31.2 µg/mL (≈ 104 µM)
MIC [10]: 31.2 µg/mL (≈ 104 µM)
MIC [11]: 15.6 µg/mL (≈ 52.1 µM)
MIC [12]: 15.6 µg/mL (≈ 52.1 µM)
MIC [13]: 31.2 µg/mL (≈ 104 µM)
MIC [14]: 31.2 µg/mL (≈ 104 µM)
MIC [15]: 62.5 µg/mL (≈ 209 µM)
MIC [16]: 62.5 µg/mL (≈ 209 µM)
MIC [17]: 31.2 µg/mL (≈ 104 µM)
MIC [18]: 15.6 µg/mL (≈ 52.1 µM)
MIC [19]: 31.2 µg/mL (≈ 104 µM)
MIC [20]: 15.6 µg/mL (≈ 52.1 µM)
MIC [21]: 31.2 µg/mL (≈ 104 µM)
IC50 [42]: 2.6 µg/mL (≈ 8.68 µM)
IC50 [43]: 4.2 µg/mL (≈ 14 µM)
IC50 [44]: 3.9 µg/mL (≈ 13 µM)
IC50 [45]: 2.2 µg/mL (≈ 7.35 µM)
SMILES: CCCCCCNCCCCCCCCCCC(=O)OC
MIC [5]: > 125 µg/mL
MBC [22]: 7.8 µg/mL (≈ 26 µM)
MBC [23]: 15.6 µg/mL (≈ 52.1 µM)
MBC [24]: 7.8 µg/mL (≈ 26 µM)
MBC [25]: 31.2 µg/mL (≈ 104 µM)
MBC [26]: > 125 µg/mL
MBC [27]: > 125 µg/mL
MFC [28]: 31.2 µg/mL (≈ 104 µM)
MFC [29]: 62.5 µg/mL (≈ 209 µM)
MFC [30]: 31.2 µg/mL (≈ 104 µM)
MFC [31]: 31.2 µg/mL (≈ 104 µM)
MFC [32]: 31.2 µg/mL (≈ 104 µM)
MFC [33]: 62.5 µg/mL (≈ 209 µM)
MFC [34]: 62.5 µg/mL (≈ 209 µM)
MFC [35]: 62.5 µg/mL (≈ 209 µM)
MFC [36]: 62.5 µg/mL (≈ 209 µM)
MFC [37]: 62.5 µg/mL (≈ 209 µM)
MFC [38]: 31.2 µg/mL (≈ 104 µM)
MFC [39]: 31.2 µg/mL (≈ 104 µM)
MFC [40]: 31.2 µg/mL (≈ 104 µM)
MFC [41]: 31.2 µg/mL (≈ 104 µM)
